Results taken from ChEMBL document CHEMBL1221337, “The unsaturated acyclic nucleoside analogues bearing a sterically constrained (Z)-4'-benzamido-2'-butenyl moiety: Synthesis, X-ray crystal structure study, cytostatic and antiviral activity evaluations” (Bioorg Med Chem, 2010).
Activity calls are given as the source filed them. No cut-off for these calls is given here.

Legend:
[1] = test system: HeLa; experiment: Cytotoxicity against human HeLa cells assessed as cell viability after 3 days by coulter counting; type: cell-based; settings: 72 h
[2] = test system: Human alphaherpesvirus 1; experiment: Antiviral activity against HSV1 KOS infected in HEL cells assessed as inhibition of virus-induced cytopathicity; type: functional, organism-based
Summary of the method: (§1)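 Confluent cell monolayers in 96-well plates were inoculated with 100 CCID50 of virus. After 1 h adsorption, residual virus was removed. Cultures were then incubated with test compound at varying concentrations (200, 40, 8... µM). Viral cytopathicity was scored once it reached completion in untreated infected controls. Host cells: HEL for HSV-1 KOS and HSV-2 G; Vero for the Vero lines; HeLa for the HeLa lines.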

[3] = test system: MCF7; experiment: Cytotoxicity against human MCF7 cells after 72 hrs by MTT assay; type: functional, cell-based; settings: MCF7, 72 h
Summary of the method: (§2)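 Adherent cells were plated at 3000–6000 cells/well on day 0, according to doubling time. Compound was added as five 10-fold dilutions (1 × 10⁻⁸–1 × 10⁻⁴ M), with DMSO ≤0.1%, and incubated 72 h. Read-out was MTT absorbance converted to percentage growth versus untreated wells on the same plate. IC50 was obtained by linear regression between bracketing concentrations; the highest concentration was reported as ">" if not reached. Quadruplicates, three experiments.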

[4] = test system: Influenza A virus; experiment: Antiviral activity against influenza A virus H1N1; H3N2 infected in MDCK cells assessed as inhibition of virus-induced cytopathicity; type: functional, organism-based
Summary of the method: (§3)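 MDCK cells, nearly confluent in microtiter plates, were infected with 100 CCID50 per well. After 1 h adsorption, the inoculum was washed off. Cells were incubated with graded compound concentrations (200, 40, 8…). Cytopathicity was recorded at completion in untreated infected controls.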

[5] = test system: HEL; experiment: Cytotoxicity against HEL cells assessed as cell viability after 3 days by coulter counting; type: cell-based; settings: human, 72 h
Summary of the method: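 HEL cells were seeded at 5 × 10³ cells/well and allowed to proliferate 24 h. Medium with test compound at different concentrations was then added, and cells were incubated 3 days at 37 °C. Cell number was counted by Coulter counter. CC50 (50% reduction in cell number versus untreated controls) was read from plots of cell number (% of control) against concentration.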

[6] = test system: Mammalian orthoreovirus 1; experiment: Antiviral activity against Reovirus 1 infected in Vero cells assessed as inhibition of virus-induced cytopathicity; type: functional, organism-based; summary of the method: as §1
[7] = test system: MIA PaCa-2; experiment: Cytotoxicity against human MIAPaCa2 cells after 72 hrs by MTT assay; type: functional, cell-based; settings: MIA PaCa-2, 72 h; summary of the method: as §2
[8] = test system: Human alphaherpesvirus 2; experiment: Antiviral activity against HSV2 G infected in HEL cells assessed as inhibition of virus-induced cytopathicity; type: functional, organism-based; settings: strain G; summary of the method: as §1
[9] = test system: Coxsackievirus B4; experiment: Antiviral activity against Coxsackievirus B4 infected in Vero cells assessed as inhibition of virus-induced cytopathicity; type: functional, organism-based; summary of the method: as §1
[10] = test system: SW-620; experiment: Cytotoxicity against human SW620 cells after 72 hrs by MTT assay; type: functional, cell-based; settings: SW-620, 72 h; summary of the method: as §2
[11] = test system: Coxsackievirus B4; experiment: Antiviral activity against Coxsackievirus B4 infected in human HeLa cells assessed as inhibition of virus-induced cytopathicity; type: functional, organism-based; summary of the method: as §1
[12] = test system: Respiratory syncytial virus; experiment: Antiviral activity against Respiratory syncytial virus infected in human HeLa cells assessed as inhibition of virus-induced cytopathicity; type: functional, organism-based; summary of the method: as §1
[13] = test system: Punta Toro virus; experiment: Antiviral activity against Punta Toro virus infected in Vero cells assessed as inhibition of virus-induced cytopathicity; type: functional, organism-based; summary of the method: as §1
[14] = Cytotoxicity against human WI38 cells after 72 hrs by MTT assay; type: cell-based; settings: WI-38, 72 h; summary of the method: as §2
[15] = test system: HEp-2; experiment: Cytotoxicity against human Hep2 cells after 72 hrs by MTT assay; type: functional, cell-based; settings: HEp-2, 72 h; summary of the method: as §2
[16] = test system: Sindbis virus; experiment: Antiviral activity against Sindbis virus infected in Vero cells assessed as inhibition of virus-induced cytopathicity; type: functional, organism-based; summary of the method: as §1
[17] = test system: Vesicular stomatitis virus; experiment: Antiviral activity against Vesicular stomatitis virus infected in human HeLa cells assessed as inhibition of virus-induced cytopathicity; type: functional, organism-based
Summary of the method: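 Confluent HeLa cultures were infected with 100 CCID50 of virus. Unadsorbed virus was removed after 1 h, and compound was added at serial concentrations (200, 40, 8…). Viral cytopathic effect was read when untreated virus-infected control wells reached full cytopathicity.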

[18] = test system: Vesicular stomatitis virus; experiment: Antiviral activity against Vesicular stomatitis virus infected in HEL cells assessed as inhibition of virus-induced cytopathicity; type: functional, organism-based
[19] = test system: SK-BR-3; experiment: Cytotoxicity against human SK-BR-3 cells after 72 hrs by MTT assay; type: functional, cell-based; settings: SK-BR-3, 72 h; summary of the method: as §2
[20] = test system: Vero; experiment: Cytotoxicity against african green monkey Vero cells assessed as cell viability after 3 days by coulter counting; type: cell-based; settings: chlorocebus sabaeus, 72 h
[21] = test system: Influenza B virus; experiment: Antiviral activity against influenza B virus infected in MDCK cells assessed as inhibition of virus-induced cytopathicity; type: functional, organism-based; summary of the method: as §3
[22] = test system: MDCK; experiment: Cytotoxicity against MDCK cells assessed as cell viability after 3 days by coulter counting; type: cell-based, Canis lupus familiaris; settings: dog, 72 h
[23] = test system: Human respirovirus 3; experiment: Antiviral activity against Parainfluenza 3 infected in Vero cells assessed as inhibition of virus-induced cytopathicity; type: functional, organism-based; summary of the method: as §1
[24] = test system: Vaccinia virus; experiment: Antiviral activity against Vaccinia virus infected in HEL cells assessed as inhibition of virus-induced cytopathicity; type: functional, organism-based; settings: Orthopoxvirus vaccinia
[25] = test system: HeLa; experiment: Cytotoxicity against human HeLa cells after 72 hrs by MTT assay; type: functional, cell-based; summary of the method: as §2

SMILES | Activity [1] | inhibition [2] | IC50 [3] [µM] | inhibition [4] | Activity [5] | inhibition [6] | IC50 [7] [µM] | inhibition [8] | inhibition [9] | IC50 [10] [µM] | inhibition [11] | inhibition [12] | inhibition [13] | IC50 [14] [µM] | IC50 [15] [µM] | inhibition [16] | inhibition [17] | inhibition [18] | IC50 [19] [µM] | Activity [20] | other results
Nc1ccn(C/C=C\CNC(=O)c2ccc(F)cc2)c(=O)n1 | Non-toxic | inactive | > 100 | inactive | Non-toxic | inactive | > 100 | inactive | inactive | > 100 | inactive | inactive | inactive | 4 | > 100 | inactive | inactive | inactive | > 100 | Non-toxic | inhibition [21]: inactive; Activity [22]: Non-toxic; inhibition [23]: inactive; inhibition [24]: inactive; IC50 [25]: > 100 µM
Cc1cn(C/C=C\CNC(=O)c2ccc(F)cc2)c(=O)[nH]c1=O | Non-toxic | inactive | 24.1 | inactive | Non-toxic | inactive | > 100 | inactive | inactive | > 100 | inactive | inactive | inactive | 0.1 | > 100 | inactive | inactive | inactive | > 100 | Non-toxic | inhibition [21]: inactive; Activity [22]: Non-toxic; inhibition [23]: inactive; inhibition [24]: inactive; IC50 [25]: > 100 µM
O=C(NC/C=C\Cn1ccc(=O)[nH]c1=O)c1ccc(F)cc1 | Non-toxic | inactive | 2.7 | inactive | Non-toxic | inactive | > 100 | inactive | inactive | > 100 | inactive | inactive | inactive | > 100 | > 100 | inactive | inactive | inactive | > 100 | Non-toxic | inhibition [21]: inactive; Activity [22]: Non-toxic; inhibition [23]: inactive; inhibition [24]: inactive; IC50 [25]: > 100 µM
Nc1ccn(C/C=C\CNC(=O)c2ccccc2)c(=O)n1 | Non-toxic | inactive | 31.4 | inactive | Non-toxic | inactive | > 100 | inactive | inactive | > 100 | inactive | inactive | inactive | 4.2 | > 100 | inactive | inactive | inactive | 72 | Non-toxic | inhibition [21]: inactive; Activity [22]: Non-toxic; inhibition [23]: inactive; inhibition [24]: inactive; IC50 [25]: > 100 µM
O=C(NC/C=C\Cn1cc(F)c(=O)[nH]c1=O)c1ccccc1 | Non-toxic | inactive | > 100 | inactive | Non-toxic | inactive | > 100 | inactive | inactive | > 100 | inactive | inactive | inactive | > 100 | 87.5 | inactive | inactive | inactive | > 100 | Non-toxic | inhibition [21]: inactive; Activity [22]: Non-toxic; inhibition [23]: inactive; inhibition [24]: inactive; IC50 [25]: > 100 µM
Cc1cn(C/C=C\CNC(=O)c2ccccc2)c(=O)[nH]c1=O | Non-toxic | inactive | > 100 | inactive | Non-toxic | inactive | > 100 | inactive | inactive | > 100 | inactive | inactive | inactive | 4.3 | > 100 | inactive | inactive | inactive | > 100 | Non-toxic | inhibition [21]: inactive; Activity [22]: Non-toxic; inhibition [23]: inactive; inhibition [24]: inactive; IC50 [25]: > 100 µM
